Assay results: ChEMBL document CHEMBL3804796, “Discovery of Novel 3,3-Disubstituted Piperidines as Orally Bioavailable, Potent, and Efficacious HDM2-p53 Inhibitors” (ACS Med Chem Lett, 2016)
pEC50, pIC50: −log10 of the molar value. Calls of active or inactive are those of the source. The rule behind the calls is not given here.

Assays:
[1] = tested on: A549; experiment: Antiproliferative activity against human A549 cells expressing wild type p53 after 72 hrs by CellTitre-Glo assay; format: functional, cell-based
Method in brief: (§1)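 Cell lines exposed to compound for 72 h; viability read by CellTiter-Glo and IC50 derived. p53 coding-region mutation status of each line established by direct sequencing.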

[2] = tested on: NCI-H460; experiment: Antiproliferative activity against human NCI-H460 cells expressing wild type p53 after 72 hrs by CellTitre-Glo assay; format: functional, cell-based; method in brief: as §1
[3] = tested on: WM-115; experiment: Antiproliferative activity against human WM115 cells expressing wild type p53 after 72 hrs by CellTitre-Glo assay; format: functional, cell-based; method in brief: as §1
[4] = tested on: A549; experiment: Antitumor activity against human A549 cells xenografted in nude mouse assessed as tumor growth inhibition at 100 mg/kg, po qd administered with cycle of 3 days on, 4 days off for 30 days coadministered with 20 mg/kg, ip once weekly paclitaxel relative to control; format: functional
Method in brief: (§2)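 Mice bearing A549 NSCLC xenografts. The test agent was given orally, either daily or intermittently (daily for 3 days, then 4 days off). Paclitaxel was given at 20 mg/kg ip weekly, alone or in combination. Read-out was tumor growth inhibition.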

[5] = target: Tumour suppressor p53/oncoprotein Mdm2 (Homo sapiens, UniProt Q00987); experiment: Inhibition of MDM2/p53 interaction in human HCT116 cells assessed as activation of p53 transcription by luciferase reporter gene assay; format: cell-based, HCT-116
Sequence of Tumour suppressor p53/oncoprotein Mdm2 (P04637 whole entry): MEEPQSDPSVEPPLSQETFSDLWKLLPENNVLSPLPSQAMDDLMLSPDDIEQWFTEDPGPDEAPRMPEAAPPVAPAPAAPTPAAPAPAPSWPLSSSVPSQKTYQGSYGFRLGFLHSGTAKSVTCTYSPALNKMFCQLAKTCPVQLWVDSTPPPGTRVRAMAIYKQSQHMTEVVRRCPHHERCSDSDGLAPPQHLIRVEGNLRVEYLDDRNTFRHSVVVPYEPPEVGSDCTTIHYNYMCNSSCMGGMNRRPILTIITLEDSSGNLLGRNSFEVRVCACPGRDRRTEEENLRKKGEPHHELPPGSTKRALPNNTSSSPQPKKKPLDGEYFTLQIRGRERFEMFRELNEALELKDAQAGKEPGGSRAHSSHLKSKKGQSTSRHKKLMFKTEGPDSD
Sequence of Tumour suppressor p53/oncoprotein Mdm2 (Q00987 whole entry): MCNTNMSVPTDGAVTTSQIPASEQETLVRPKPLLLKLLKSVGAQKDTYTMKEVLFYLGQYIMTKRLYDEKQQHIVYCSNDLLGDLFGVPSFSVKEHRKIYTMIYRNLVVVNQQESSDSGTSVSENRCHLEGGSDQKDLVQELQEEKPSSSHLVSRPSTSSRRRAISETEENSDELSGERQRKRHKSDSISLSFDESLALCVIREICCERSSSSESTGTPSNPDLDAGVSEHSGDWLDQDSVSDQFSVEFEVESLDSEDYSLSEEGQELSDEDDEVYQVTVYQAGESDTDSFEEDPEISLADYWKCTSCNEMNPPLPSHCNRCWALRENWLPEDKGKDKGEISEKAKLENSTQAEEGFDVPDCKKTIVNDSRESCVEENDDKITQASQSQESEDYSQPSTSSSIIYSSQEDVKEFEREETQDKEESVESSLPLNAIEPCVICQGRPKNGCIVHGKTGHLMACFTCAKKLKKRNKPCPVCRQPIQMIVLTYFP
Method in brief: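 p53 transcriptional activation measured in HCT116 cells with a p53 response element–driven luciferase reporter (P53RE-Luc).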

[6] = tested on: SJSA-1; experiment: Selectivity ratio of IC50 for p53 null human H1299 cells to IC50 for human SJSA1 cells expressing wild type p53; format: functional
Method in brief: (§3)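 Ratio of two IC50s, each from a 72 h CellTiter-Glo viability assay. p53 coding-region status was confirmed by direct sequencing. The ratio is p53-mutant (SK-UT-1) or p53-null (H1299) IC50 divided by wild-type p53 (SJSA-1 or HCT116) IC50.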

[7] = Intrinsic clearance in human liver microsomes; format: ADME; conditions: read-out: CLH
[8] = tested on: Canis familiaris; experiment: Dose normalized AUC (0 to 24 hrs) in dog at 1 mg/kg, po administered as single dose; format: ADME, organism-based, Canis lupus familiaris; conditions: in vivo
Method in brief: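 Single oral dose of 1 mg/kg. Vehicle was 20% HPBCD for mouse and 0.4% HPMC for dog and monkey. Plasma AUC over 0–24 h, dose-normalized, reported in μM·h.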

[9] = tested on: HCT-116; experiment: Selectivity ratio of IC50 for human SK-UT-1 cells harboring mutant p53 to IC50 for human HCT116 cells expressing wild type p53; format: functional; method in brief: as §3
[10] = Clearance in mouse at 2 mg/kg, iv; format: ADME, organism-based; conditions: in vivo
[11] = Clearance in dog at 1 mg/kg, iv; format: ADME, organism-based, Canis lupus familiaris; conditions: in vivo
[12] = target: Cytochrome P450 2D6 (Homo sapiens, UniProt P10635); experiment: Inhibition of CYP2D6 (unknown origin); format: ADME
Sequence of Cytochrome P450 2D6 (P10635 whole entry): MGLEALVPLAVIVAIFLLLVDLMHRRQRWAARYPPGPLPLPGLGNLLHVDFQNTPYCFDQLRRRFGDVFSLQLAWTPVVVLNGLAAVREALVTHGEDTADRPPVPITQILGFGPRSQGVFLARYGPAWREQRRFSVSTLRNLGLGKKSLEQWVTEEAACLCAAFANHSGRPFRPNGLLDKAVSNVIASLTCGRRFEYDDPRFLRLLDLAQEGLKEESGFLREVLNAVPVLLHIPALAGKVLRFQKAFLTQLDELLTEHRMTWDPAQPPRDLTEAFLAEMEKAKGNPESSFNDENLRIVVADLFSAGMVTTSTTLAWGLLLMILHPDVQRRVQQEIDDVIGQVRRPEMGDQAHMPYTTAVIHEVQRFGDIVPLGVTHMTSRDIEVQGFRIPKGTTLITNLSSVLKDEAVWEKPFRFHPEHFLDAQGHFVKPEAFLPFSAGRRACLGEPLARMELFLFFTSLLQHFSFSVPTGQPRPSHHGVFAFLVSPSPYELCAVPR

[13] = target: Cytochrome P450 2C8 (Homo sapiens, UniProt P10632); experiment: Inhibition of CYP2C8 (unknown origin); format: ADME
Sequence of Cytochrome P450 2C8 (P10632 whole entry): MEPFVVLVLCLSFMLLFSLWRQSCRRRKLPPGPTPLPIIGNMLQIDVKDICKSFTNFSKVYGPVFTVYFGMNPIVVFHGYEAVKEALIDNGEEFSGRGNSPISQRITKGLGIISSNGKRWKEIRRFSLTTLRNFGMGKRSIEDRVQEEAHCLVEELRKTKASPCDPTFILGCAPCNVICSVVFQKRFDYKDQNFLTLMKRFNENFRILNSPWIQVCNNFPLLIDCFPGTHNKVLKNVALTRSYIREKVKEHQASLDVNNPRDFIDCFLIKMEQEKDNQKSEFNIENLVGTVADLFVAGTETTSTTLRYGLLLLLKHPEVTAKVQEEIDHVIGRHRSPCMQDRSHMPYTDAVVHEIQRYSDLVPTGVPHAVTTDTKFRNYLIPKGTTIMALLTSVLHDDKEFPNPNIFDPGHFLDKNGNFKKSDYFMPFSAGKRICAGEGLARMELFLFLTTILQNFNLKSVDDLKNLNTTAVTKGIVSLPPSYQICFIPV

[14] = target: Cytochrome P450 2C9 (Homo sapiens, UniProt P11712); experiment: Inhibition of CYP2C9 (unknown origin); format: ADME
Sequence of Cytochrome P450 2C9 (P11712 whole entry): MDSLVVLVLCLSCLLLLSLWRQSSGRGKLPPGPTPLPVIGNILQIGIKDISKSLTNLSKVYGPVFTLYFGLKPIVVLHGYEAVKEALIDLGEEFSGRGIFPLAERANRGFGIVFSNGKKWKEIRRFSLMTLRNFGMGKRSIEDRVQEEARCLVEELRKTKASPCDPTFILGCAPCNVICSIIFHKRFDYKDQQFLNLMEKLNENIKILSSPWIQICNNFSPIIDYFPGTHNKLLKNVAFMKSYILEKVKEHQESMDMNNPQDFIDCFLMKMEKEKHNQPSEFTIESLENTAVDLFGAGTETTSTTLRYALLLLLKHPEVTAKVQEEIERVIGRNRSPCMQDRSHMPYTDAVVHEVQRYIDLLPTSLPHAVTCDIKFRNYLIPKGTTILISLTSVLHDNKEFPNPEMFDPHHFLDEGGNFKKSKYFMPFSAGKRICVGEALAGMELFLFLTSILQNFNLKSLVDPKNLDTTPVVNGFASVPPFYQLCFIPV

[15] = Fraction unbound in human plasma; format: ADME, cell-free
[16] = Fraction unbound in monkey plasma; format: ADME, cell-free, Macaca mulatta; conditions: rhesus monkey
[17] = Fraction unbound in dog plasma; format: ADME, cell-free, Canis lupus familiaris
[18] = Fraction unbound in mouse plasma; format: ADME, cell-free
[19] = Antitumor activity against human SJSA1 cells xenografted in nude mouse assessed as tumor growth inhibition at 50 mg/kg, po qd administered with cycle of 3 days on, 4 days off for 30 days relative to control; format: functional; conditions: SJSA-1, po, read-out: TGI
Method in brief: (§4)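 Nude mice bearing SJSA-1 osteosarcoma xenografts, n = 5 per group. Oral dosing in 20% HPBCD, given either intermittently (daily, 3 days on/4 days off) or continuously daily. Body weight was monitored against a vehicle control group.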

[20] = Antitumor activity against human SJSA1 cells xenografted in nude mouse assessed as tumor growth inhibition at 100 mg/kg, po qd administered with cycle of 3 days on, 4 days off for 30 days relative to control; format: functional; conditions: SJSA-1, po, read-out: TGI; method in brief: as §4
[21] = Antitumor activity against human SJSA1 cells xenografted in nude mouse assessed as tumor growth inhibition at 200 mg/kg, po qd administered with cycle of 3 days on, 4 days off for 30 days relative to control; format: functional; conditions: SJSA-1, po, read-out: TGI; method in brief: as §4
[22] = Antitumor activity against human SJSA1 cells xenografted in nude mouse assessed as tumor growth inhibition at 200 mg/kg, po qd continuously for 30 days relative to control; format: functional; conditions: SJSA-1, po, 720 h, read-out: TGI; method in brief: as §4
[23] = tested on: SJSA-1; experiment: Antitumor activity against human SJSA1 cells xenografted in nude mouse assessed as tumor growth inhibition at 100 mg/kg, po qd continuously for 30 days; format: functional, organism-based
Method in brief: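 Nude mice bearing SJSA-1 osteosarcoma xenografts, 5 per group, dosed orally in 20% HPBCD. Schedules were either continuous daily or intermittent (3 days on, 4 days off), at 100 and 200 mpk. Tumor volume and body weight followed against a vehicle control group.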

[24] = tested on: A549; experiment: Antitumor activity against human A549 cells xenografted in nude mouse assessed as tumor growth inhibition at 200 mg/kg, po qd continuously for 30 days relative to control; format: functional; conditions: 720 h, read-out: TGI; method in brief: as §2
[25] = tested on: A549; experiment: Antitumor activity against human A549 cells xenografted in nude mouse assessed as tumor growth inhibition at 100 mg/kg, po qd administered with cycle of 3 days on, 4 days off for 30 days relative to control; format: functional; conditions: read-out: TGI; method in brief: as §2
[26] = tested on: A2780; experiment: Antitumor activity against human A2780 cells xenografted in nude mouse harboring wild type p53 assessed as tumor growth inhibition at 50 mg/kg, po bid continuously for 15 days relative to control; format: functional; conditions: 360 h, read-out: TGI
Method in brief: (§5)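 Wild-type p53 mice bearing A2780 ovarian xenografts. The test agent was given at 50 mg/kg orally twice daily, continuously. Docetaxel was given at 40 mg/kg ip weekly, twice in total. Each was given alone and in combination. Read-out was tumor growth inhibition.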

[27] = tested on: ACHN; experiment: Antiproliferative activity against human ACHN cells expressing wild type p53 after 72 hrs by CellTitre-Glo assay; format: functional, cell-based; method in brief: as §1
[28] = tested on: A498; experiment: Antiproliferative activity against human A498 cells expressing wild type p53 after 72 hrs by CellTitre-Glo assay; format: functional, cell-based; method in brief: as §1
[29] = tested on: A2780; experiment: Antiproliferative activity against human A2780 cells expressing wild type p53 after 72 hrs by CellTitre-Glo assay; format: functional, cell-based; method in brief: as §1
[30] = tested on: EOL1; experiment: Antiproliferative activity against human EOL-1 cells expressing wild type p53 after 72 hrs by CellTitre-Glo assay; format: functional, cell-based; method in brief: as §1
[31] = tested on: Daudi; experiment: Antiproliferative activity against human Daudi cells expressing wild type p53 after 72 hrs by CellTitre-Glo assay; format: functional, cell-based; method in brief: as §1
[32] = tested on: A2780; experiment: Antitumor activity against human A2780 cells xenografted in nude mouse harboring wild type p53 assessed as tumor growth inhibition at 50 mg/kg, po bid continuously for 15 days coadministered with 40 mg/kg, ip, once weekly docetaxel relative to control; format: functional; method in brief: as §5
[33] = tested on: MOLT-4; experiment: Antiproliferative activity against human MOLT4 cells expressing wild type p53 after 72 hrs by CellTitre-Glo assay; format: functional, cell-based; method in brief: as §1
[34] = tested on: ML-2; experiment: Antiproliferative activity against human ML2 cells expressing wild type p53 after 72 hrs by CellTitre-Glo assay; format: functional, cell-based; method in brief: as §1
[35] = tested on: SR; experiment: Antiproliferative activity against human SR cells expressing wild type p53 after 72 hrs by CellTitre-Glo assay; format: functional, cell-based; method in brief: as §1

What does the source list for CCC[C@H]1N(C(=O)c2cnccc2C(F)(F)F)CCC[C@@]1(Oc1csc(C(F)(F)F)c1)C(=O)N1CCN(c2ccccc2OCCCC(=O)O)CC1?
Activity [1]: Active; Activity [2]: Active; Activity [3]: Active; TGI [4]: 85%; pEC50 [5]: 7.00; Ratio IC50 [6]: >500; CLint scaled [7]: 3 mL/min/kg; AUC/dose [8]: 5.8 µM·h; Ratio IC50 [9]: >500; clearance [10]: 133 mL/min/kg; clearance [11]: 4.1 mL/min/kg; pIC50 [12]: < 4.30; pIC50 [13]: < 4.30; pIC50 [14]: < 4.30; fraction unbound [15]: 0.04; fraction unbound [16]: 0.05; fraction unbound [17]: 0.02; fraction unbound [18]: 0.03; inhibition in vivo at 50 mg/kg [19]: 92%; inhibition in vivo at 100 mg/kg [20]: 31%; inhibition in vivo at 200 mg/kg [21]: 49%; inhibition in vivo at 200 mg/kg [22]: 60%; TGI [23]: Active; inhibition in vivo at 200 mg/kg [24]: 75%; inhibition in vivo at 100 mg/kg [25]: 27%; inhibition in vivo at 50 mg/kg [26]: 41%; Activity [27]: Active; Activity [28]: Active; Activity [29]: Active; Activity [30]: Active; Activity [31]: Active; TGI [32]: 81%; Activity [33]: Active; Activity [34]: Active; Activity [35]: Active
